Reference: ChEMBL document CHEMBL1149111, “Design and synthesis of a fluoroindolocarbazole series as selective topoisomerase I active agents. Discovery of water-soluble 3,9-difluoro-12,13-dihydro-13-[6-amino-beta-D-glucopyranosyl]-5H,13H-benzo[b]- thienyl[2,3-a]pyrrolo[3,4-c]carbazole- 5,7(6H)-dione (BMS-251873) with curative antitumor …” (J Med Chem, 2004)
pIC50: −log10 of the molar value.

Legend:
P388 = experiment: In vitro cytotoxic concentration against P388 murine leukemia cells was determined; type: functional, cell-based; settings: Mus musculus
Method in brief: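 P388 murine leukemia cells exposed continuously to compound for 3 days; proliferation measured by soluble tetrazolium/formazan conversion (absorbance 450 nm). IC50 = concentration reducing absorbance to 50% of untreated control cells; reported as mean.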

[1] = Ratio for cytotoxicity against camptothecin resistant P388/CPT45 cells to that of parental P388 cells; type: functional, Mus musculus
Method in brief: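 Cytotoxicity after 3-day continuous exposure by tetrazolium dye conversion, read at 450 nm, in camptothecin-resistant P388/CPT45 cells and parental P388 cells; value is IC50 in P388/CPT45 divided by IC50 in P388.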

[2] = target: T1, DNA topoisomerase 1 (Homo sapiens) (UniProt P11387); experiment: Ratio of effective concentration for inducing single strand breaks in the DNA substrate by topoisomerase I compared to camptothecin
T1 sequence (whole entry): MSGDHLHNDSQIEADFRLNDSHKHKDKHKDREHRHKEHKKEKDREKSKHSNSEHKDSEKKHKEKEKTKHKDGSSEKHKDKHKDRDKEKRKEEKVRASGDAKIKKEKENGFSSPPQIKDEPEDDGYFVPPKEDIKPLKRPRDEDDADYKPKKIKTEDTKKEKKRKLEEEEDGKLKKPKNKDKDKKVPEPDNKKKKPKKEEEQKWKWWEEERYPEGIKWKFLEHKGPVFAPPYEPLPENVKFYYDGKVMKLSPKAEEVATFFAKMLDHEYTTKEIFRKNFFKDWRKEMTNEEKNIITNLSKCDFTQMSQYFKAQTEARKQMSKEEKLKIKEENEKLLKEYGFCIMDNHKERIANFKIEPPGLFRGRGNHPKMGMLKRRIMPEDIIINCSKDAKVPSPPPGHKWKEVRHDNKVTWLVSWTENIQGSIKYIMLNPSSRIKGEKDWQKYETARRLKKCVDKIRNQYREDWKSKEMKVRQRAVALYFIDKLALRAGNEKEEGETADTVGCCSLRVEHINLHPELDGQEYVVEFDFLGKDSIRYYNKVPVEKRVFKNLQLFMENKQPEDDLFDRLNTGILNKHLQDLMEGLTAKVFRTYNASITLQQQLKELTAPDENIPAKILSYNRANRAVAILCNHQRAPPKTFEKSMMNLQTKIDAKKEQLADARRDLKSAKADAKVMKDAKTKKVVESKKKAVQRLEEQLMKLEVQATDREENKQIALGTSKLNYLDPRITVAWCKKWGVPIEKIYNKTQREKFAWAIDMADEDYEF
Method in brief: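 Topoisomerase I-mediated single-strand breaks in DNA substrate assayed by a modified Hsiang protocol; median effective concentration (EC50) for break induction divided by camptothecin EC50 measured in the same experiment.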

[3] = Half life of compound was determined in plasma of mice at 24 mg/Kg; type: ADME, organism-based; settings: mouse
Mus musculus [4] = experiment: Inhibitory concentration of compound was determined after intravenous administration in mice after 8 hours of exposure at 24 mg/Kg; type: ADME, organism-based
[5] = Plasma clearance at 24 mg/Kg; type: ADME, organism-based; settings: mouse
[6] = Volume of distribution of compound in plasma was determined at 24 mg/Kg; type: ADME, organism-based; settings: mouse, read-out: Vds
Mus musculus [7] = experiment: Area under curve was determined for the compound at 24 mg/Kg; type: ADME, organism-based; settings: in vivo
Mus musculus [8] = experiment: Inhibitory concentration of compound was determined after intravenous administration in mice after 8 hours of exposure at 5 mg/Kg; type: ADME, organism-based
Mus musculus [9] = experiment: Area under curve was determined for the compound at 5 mg/Kg; type: ADME, organism-based; settings: in vivo
[10] = Half life of compound was determined in plasma of mice at 5 mg/Kg; type: ADME, organism-based; settings: mouse
[11] = Plasma clearance at 5 mg/Kg; type: ADME, organism-based; settings: mouse
[12] = Volume of distribution of compound in plasma was determined at 5 mg/Kg; type: ADME, organism-based; settings: mouse, read-out: Vds

Structure (SMILES)	pIC50 (P388)	Ratio [1]	Ratio [2]	further results
Cn1c2cc(F)c(F)cc2c2c3c(c4c5cc(F)c(F)cc5n(C5OC(CO)C(O)C(O)C5O)c4c21)C(=O)NC3=O (stereo not given)	< 5.06	>1	> 600	
O=C1c2c(c3c4cc(F)ccc4n(C4OC(CO)C(O)C(O)C4O)c3c3[nH]c4ccc(F)cc4c23)C(=O)N1O (stereo not given)	7.46	19.6	0.08	
O=C1NC(=O)c2c1c1c3ccc(F)cc3[nH]c1c1c2c2ccc(F)cc2n1C1OC(CO)C(O)C(O)C1O (stereo not given)	6.59	8.7	2	
O=C1NC(=O)c2c1c1c3ccccc3sc1c1c2c2cc(F)ccc2n1C1OC(CO)C(O)C(O)C1O (stereo not given)	6.81	>51.3	2.2	
O=C1NC(=O)c2c1c1c3cc(F)ccc3[nH]c1c1c2c2ccccc2n1C1OC(CO)C(O)C(O)C1O (stereo not given)	7.00	31.7	1.7	
O=C1NC(=O)c2c1c1c3ccc(F)cc3[nH]c1c1c2c2ccccc2n1C1OC(CO)C(O)C(O)C1O (stereo not given)	7.01	11.4	> 200	
O=C1NC(=O)c2c1c1c3cccc(Cl)c3[nH]c1c1c2c2cccc(Cl)c2n1C1OC(CO)C(O)C(O)C1O (stereo not given)	6.27	1.26	> 500	
CN1C(=O)c2c(c3c4cc(F)ccc4n(C4OC(CO)C(O)C(O)C4O)c3c3sc4ccc(F)cc4c23)C1=O (stereo not given)	6.63	14.1	0.48	
O=C1NC(=O)c2c1c1c3cc(F)ccc3[nH]c1c1c2c2cc(F)ccc2n1C1OC(CO)C(O)C(O)C1O (stereo not given)		182.7	0.22	half-life [3]: 96 min; pIC50 (Mus musculus [4]): 6.07; clearance [5]: 3.6 mL/min/kg; Vd [6]: 0.1 L/kg; AUC (Mus musculus [7]): 0.17 uM hr ml-1
O=C1NC(=O)c2c1c1c3cc(F)ccc3sc1c1c2c2cc(F)ccc2n1C1OC(CO)C(O)C(O)C1O (stereo not given)	8.00	232.5	0.09	pIC50 (Mus musculus [8]): 6.82; AUC (Mus musculus [9]): 0.068 uM hr ml-1; half-life [10]: 456 min; clearance [11]: 9.33 mL/min/kg; Vd [12]: 1.27 L/kg
O=C1NC(=O)c2c1c1c3cc(F)ccc3oc1c1c2c2cc(F)ccc2n1C1OC(CO)C(O)C(O)C1O (stereo not given)	6.94	63.7	0.27	
O=C1NC(=O)c2c1c1c3ccccc3oc1c1c2c2cc(F)ccc2n1C1OC(CO)C(O)C(O)C1O (stereo not given)	6.28	13.6	1.5	
O=C1NC(=O)c2c1c1c3cc(F)c(F)cc3[nH]c1c1c2c2cc(F)c(F)cc2n1C1OC(CO)C(O)C(O)C1O (stereo not given)	8.15	67.1	0.69	
NN1C(=O)c2c(c3c4cc(F)ccc4n(C4OC(CO)C(O)C(O)C4O)c3c3[nH]c4ccc(F)cc4c23)C1=O (stereo not given)	7.70	196.9	0.22	
O=C1NC(=O)c2c1c1c3ccccc3[nH]c1c1c2c2ccc(F)cc2n1C1OC(CO)C(O)C(O)C1O (stereo not given)	6.41	4.6	3.1	
O=C1NC(=O)c2c1c1c3ccccc3[nH]c1c1c2c2cc(F)ccc2n1C1OC(CO)C(O)C(O)C1O (stereo not given)	5.98	>9.5	6.6	
CN1C(=O)c2c(c3c4cc(F)ccc4n(C4OC(CO)C(O)C(O)C4O)c3c3[nH]c4ccc(F)cc4c23)C1=O (stereo not given)	6.06	>10.8	1	
